Data: ChEMBL document CHEMBL1128518, “Synthesis and anti-HIV-1 activity of thio analogues of dihydroalkoxybenzyloxopyrimidines” (J Med Chem, 1995)
pEC50, pIC50: −log10 of the molar value.

Assays:
[1] = target: Human immunodeficiency virus type 1 reverse transcriptase (Human immunodeficiency virus 1, UniProt Q72547); assay: Dose required to inhibit HIV-1 recombinant reverse transcriptase (rRT) activity by 50%.; type: functional
How it was run: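 Highly purified recombinant HIV-1 RT, assayed for RNA-dependent DNA polymerase activity. Template-primer: poly(rC)-oligo(dG)12–18 at 0.5 OD260 units/mL, with [3H]dGTP (1 Ci/mmol). Incubated 20 min at 37 °C; acid-insoluble radioactivity counted on glass fiber filters. Value is the dose giving 50% inhibition; means of three experiments.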

MT4 [2] = assay: Compound dose required to achieve 50% protection of MT-4 cells from HIV-1 induced cytopathogenicity.; type: functional, cell-based; settings: Homo sapiens
How it was run: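 HIV-1 IIIB (100 CCID50/well) added to MT-4 cells (1 × 10^4/well) with or without serial compound concentrations; 4-day incubation at 37 °C. Viable cells counted by MTT; EC50 is the dose giving 50% protection from virus-induced cytopathogenicity. Means of three separate experiments.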

MT4 [3] = assay: Compound dose required to reduce the viability of mock-infected cells by 50%.; type: functional; settings: Homo sapiens
How it was run: (§1)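 Mock-infected MT-4 cells (1 × 10^4/well) exposed to serial compound concentrations, run in parallel with the antiviral assay, 4 days at 37 °C. Viability read by MTT; CC50 is the dose reducing viability by 50%. Means of three separate experiments.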

MT4 [4] = assay: Dose required to achieve 50% protection of MT-4 cells from HIV-1 induced cytopathogenicity; type: functional, cell-based; settings: Homo sapiens
MT4 [5] = assay: Selectivity index calculated as the ratio between CC50 and EC50; type: functional
How it was run: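 Ratio CC50/EC50, both from MTT-read 4-day MT-4 assays (mock-infected and HIV-1 IIIB-infected, 100 CCID50) run in parallel.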

MT4 [6] = assay: Compound dose required to reduce the viability of mock-infected cells by 50%; type: functional; settings: Homo sapiens
MT4 [7] = assay: Compound dose required to reduce the viability of mock-infected cells by 50%, as determined by the MTT method.; type: functional; settings: Homo sapiens; how it was run: as §1

Compound | pIC50 [1] | pEC50 (MT4 [2]) | CC50 (MT4 [3]) [µM] | pEC50 (MT4 [4]) | SI (MT4 [5]) | CC50 (MT4 [6]) [µM] | CC50 (MT4 [7]) [µM]
Cc1cccc(Cc2cc(O)nc(S)n2)c1 | < 5.00 | < 3.59 | 258 | – | – | – | –
Cc1cccc(Cc2nc(SC3CCCCC3)nc(O)c2C)c1 | 5.89 | – | – | 6.22 | >506 | > 304 | –
CSC1=N/C(=C/c2ccccc2)C(C)(C)C(=O)N1 | 5.21 | – | – | 5.51 | 53 | 160 | –
Oc1cc(Cc2ccccc2)nc(SC2CCCC2)n1 | 5.55 | – | – | 5.77 | 86 | 147 | –
CCC(C)Sc1nc(O)cc(Cc2ccccc2)n1 (stereo not drawn) | 5.57 | – | – | 5.92 | 125 | 150 | –
CC(C)CSc1nc(O)cc(Cc2ccccc2)n1 | 5.03 | – | – | 5.29 | 36 | 186 | –
CC1(C)C(=O)NC(SC2CCCC2)=N/C1=C/c1ccccc1 | < 5.00 | – | – | 5.00 | 1.8 | 18 | –
Cc1cccc(Cc2nc(SC3CCCC3)nc(O)c2C)c1 | 5.47 | – | – | 6.22 | >530 | > 318 | –
Cc1cccc(Cc2cc(O)nc(SC(C)C)n2)c1 | 5.54 | – | – | 5.89 | 173 | 225 | –
CSc1nc(O)cc(Cc2ccccc2)n1 | < 5.00 | – | – | 4.46 | >12 | > 431 | –
CC(C)Sc1nc(O)cc(Cc2ccccc2)n1 | < 5.00 | – | – | 5.11 | 43 | 332 | –
CCC(C)Sc1nc(O)c(C)c(Cc2cccc(C)c2)n1 (stereo not drawn) | 5.57 | – | – | 6.00 | 100 | 100 | –
Cc1cccc(/C=C2/N=C(SC(C)C)NC(=O)C2(C)C)c1 | – | – | – | < 4.16 | – | 69 | –
Cc1cccc(Cc2cc(O)nc(SCC(C)C)n2)c1 | 5.08 | – | – | 5.48 | 49 | 163 | –
C=CCSc1nc(O)cc(Cc2cccc(C)c2)n1 | – | – | – | 5.44 | 52 | 188 | –
Cc1c(O)nc(SC(C)C)nc1Cc1ccccc1 | 5.60 | – | – | 5.74 | 77 | 140 | –
Cc1cccc(/C=C2/NC(=S)NC(=O)C2(C)C)c1 | – | – | – | < 3.78 | – | 165 | –
Cc1c(O)nc(S)nc1Cc1ccccc1 | < 5.00 | – | – | < 3.97 | – | 431 | –
Cc1c(O)nc(SC2CCCC2)nc1Cc1ccccc1 | 5.47 | – | – | 6.22 | >555 | > 333 | –
Cc1c(O)nc(SCC(C)C)nc1Cc1ccccc1 | 5.66 | – | – | 6.10 | 162 | 130 | –
CCC(C)SC1=N/C(=C/c2ccccc2)C(C)(C)C(=O)N1 (stereo not drawn) | 5.37 | – | – | 5.48 | 4.8 | 16 | –
CC(C)CSC1=N/C(=C/c2ccccc2)C(C)(C)C(=O)N1 | 5.34 | – | – | 5.44 | 5.5 | 20 | –
Cc1cccc(Cc2cc(O)nc(SC3CCCC3)n2)c1 | 5.59 | – | – | 5.92 | >278 | > 333 | –

Compound | pIC50 [1] | pEC50 (MT4 [2]) | CC50 (MT4 [3]) [µM] | pEC50 (MT4 [4]) | SI (MT4 [5]) | CC50 (MT4 [6]) [µM] | CC50 (MT4 [7]) [µM]
CCC(C)Sc1nc(O)c(C)c(Cc2ccccc2)n1 (stereo not drawn) | 5.62 | – | – | 6.22 | 140 | 86 | –
CC1(C)C(=O)NC(SC2CCCCC2)=N/C1=C/c1ccccc1 | < 5.00 | – | – | 5.04 | 10 | 91 | –
CC(C)SC1=N/C(=C/c2ccccc2)C(C)(C)C(=O)N1 | 5.37 | – | – | 5.44 | 5.5 | 20 | –
CSc1nc(O)c(C)c(Cc2ccccc2)n1 | 5.31 | – | – | 5.92 | >338 | > 406 | –
Oc1cc(Cc2ccccc2)nc(SC2CCCCC2)n1 | 5.52 | – | – | 6.10 | – | > 330 | –
CC(C)=CCSc1nc(O)cc(Cc2cccc(C)c2)n1 | – | – | – | 4.89 | 15 | 193 | –
Cc1cccc(Cc2cc(O)nc(SC3CCCCC3)n2)c1 | 5.59 | – | – | 5.82 | >212 | > 318 | –
CC1(C)C(=O)NC(=S)N/C1=C/c1ccccc1 | – | – | – | < 3.39 | – | > 406 | –
C/C=C/CSc1nc(O)cc(Cc2cccc(C)c2)n1 | – | – | – | 5.10 | 21 | 165 | –
Cc1cn([C@H]2C[C@H](N=[N+]=[N-])[C@@H](CO)O2)c(=O)[nH]c1=O [ZIDOVUDINE] | – | – | – | – | >2000 | > 20 | –
CCC(C)Sc1nc(O)cc(Cc2cccc(C)c2)n1 (stereo not drawn) | 5.92 | – | – | 6.22 | >578 | > 347 | –
CSc1nc(O)cc(Cc2cccc(C)c2)n1 | < 5.00 | – | – | 4.77 | 19 | 317 | –
CSC1=N/C(=C/c2cccc(C)c2)C(C)(C)C(=O)N1 | – | – | – | < 5.28 | – | 5.2 | –
Cc1cccc(/C=C2/N=C(SCC(C)C)NC(=O)C2(C)C)c1 | – | – | – | < 3.50 | – | – | > 316
Cc1cccc(Cc2nc(SC(C)C)nc(O)c2C)c1 | 5.60 | – | – | 5.89 | 77 | 100 | –
Cc1ccnc2c1NC(=O)c1cccnc1N2C1CC1 [NEVIRAPINE] | – | – | – | 6.52 | >1250 | > 376 | –
Cc1cccc(Cc2nc(S)nc(O)c2C)c1 | < 5.00 | – | – | < 3.99 | – | 284 | –
CSc1nc(O)c(C)c(Cc2cccc(C)c2)n1 | 5.60 | – | – | 5.52 | 128 | 385 | –
Cc1c(O)nc(SC2CCCCC2)nc1Cc1ccccc1 | 5.37 | – | – | 6.22 | >530 | > 318 | –
Cc1cccc(Cc2nc(SCC(C)C)nc(O)c2C)c1 | 5.34 | – | – | 5.80 | 206 | 330 | –
Cc1cccc(/C=C2/N=C(SC3CCCC3)NC(=O)C2(C)C)c1 | – | – | – | < 3.52 | – | > 304 | –
CCC(C)SC1=N/C(=C/c2cccc(C)c2)C(C)(C)C(=O)N1 (stereo not drawn) | – | – | – | < 4.60 | – | 25 | –
Cc1cccc(/C=C2/N=C(SC3CCCCC3)NC(=O)C2(C)C)c1 | – | – | – | < 3.53 | – | > 292 | –
